# Results published in ChEMBL document CHEMBL1128719, “The synthesis, structure-activity, and structure-side effect relationships of a series of 8-alkoxy- and 5-amino-8-alkoxyquinolone antibacterial agents” (J Med Chem, 1995).
# Columns and labels:
# [1] = test system: Clostridium perfringens; experiment: In vitro antibacterial activity against Clostridium perfringens CP 3-1; assay type: functional
# [2] = test system: V79; experiment: (§1) Clonogenic cytotoxicity against Chinese hamster V-79 cells; assay type: functional, cell-based; settings: Cricetulus griseus
# Procedure, shortened: (§2)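 Chinese hamster V-79 cells grown overnight, then exposed to drug 3 h at 37 °C; drug medium replaced with fresh medium, cells incubated 5 days and scored for colony formation. IC50 (μg/mL) taken as concentration inhibiting colony formation by 50% versus control.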
# [3] = test system: Peptoniphilus asaccharolyticus; experiment: In vitro antibacterial activity was tested for Pepto asac PA 3-1; assay type: functional
# Procedure, shortened: (§3)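 Microtitration (microdilution) MIC determination in μg/mL against a panel of Gram-positive, Gram-negative and anaerobic organisms. Values come from duplicate or triplicate experiments and are stated accurate to ±50%.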
# [4] = test system: Bacteroides fragilis; experiment: In vitro antibacterial activity against Bacteroides fragilis BFA; assay type: functional; procedure, shortened: as §3
# [5] = test system: Clostridioides difficile; experiment: (§4) In vitro antibacterial activity was tested for Clostridium diff CD1-1; assay type: functional
# [6] = species on record: Mus musculus; experiment: (§5) Phototoxic skin reaction in depilated female CD-1 mice; assay type: toxicity, organism-based; settings: in vivo
# Procedure, shortened: (§6)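 Female CD-1 mice, depilated, given a single oral or subcutaneous dose. UVA (320–400 nm) exposure for 3 h, starting 1 h post-dose. Initial doses were 30, 100 and 300 mg/kg. PTD50 (dose giving phototoxic skin reaction in 50% of mice) derived by probit method. First day of positive reaction and no-effect dose taken from raw data.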
# [7] = test system: Cutibacterium acnes; experiment: In vitro antibacterial activity was tested for Propion acnes PA5-1; assay type: functional; procedure, shortened: as §3
# [8] = test system: Escherichia coli; experiment: In vitro antibacterial activity was tested for Escherichia coli Vogel; assay type: functional; procedure, shortened: as §3
# [9] = test system: Staphylococcus aureus; experiment: In vitro antibacterial activity was tested for Staphylococcus aureus UC-76; assay type: functional; procedure, shortened: as §3
# [10] = test system: Enterococcus faecalis; experiment: In vitro antibacterial activity was tested for Streptococcus faecalis MGH-2; assay type: functional; procedure, shortened: as §3
# [11] = test system: Clostridioides difficile; experiment: as §4; assay type: functional; procedure, shortened: as §3; remark: listed apart in the source
# [12] = test system: Enterobacter cloacae; experiment: In vitro antibacterial activity was tested for Enterobacter cloacae HA2646; assay type: functional
# [13] = test system: Providencia rettgeri; experiment: In vitro antibacterial activity was tested for Providencia rettgeri H1771; assay type: functional; procedure, shortened: as §3
# [14] = test system: Streptococcus pyogenes; experiment: In vitro antibacterial activity was tested for Streptococcus pyogenes C203; assay type: functional; procedure, shortened: as §3
# [15] = test system: Streptococcus pneumoniae; experiment: In vitro antibacterial activity was tested for Streptococcus pneumoniae SV-1; assay type: functional; procedure, shortened: as §3
# [16] = test system: Escherichia coli; experiment: In vitro antibacterial activity was tested for Escherichia coli H560; assay type: functional; procedure, shortened: as §3
# [17] = test system: Pseudomonas aeruginosa; experiment: In vitro antibacterial activity was tested for Pseudomonas aeruginosa UI-18; assay type: functional; procedure, shortened: as §3
# [18] = species on record: Mus musculus; experiment: as §5; assay type: functional; procedure, shortened: as §6
# [19] = test system: Staphylococcus aureus; experiment: In vitro antibacterial activity was tested for Staphylococcus aureus H228; assay type: functional; procedure, shortened: as §3
# [20] = test system: Klebsiella pneumoniae; experiment: In vitro antibacterial activity was tested for Klebsiella pneumoniae MGH-2; assay type: functional; procedure, shortened: as §3
# [21] = test system: V79; experiment: as §1; assay type: functional; settings: Cricetulus griseus; procedure, shortened: as §2
# [22] = species on record: Mus musculus; experiment: phototoxic skin reaction in depilated female CD-1 mice; assay type: functional
# Procedure, shortened: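 Depilated female CD-1 mice given a single oral or subcutaneous dose; UVA (320–400 nm) exposure for 3 h starting 1 h post-dose. Initial doses 30, 100 and 300 mg/kg. PTD50 (dose giving phototoxic skin reaction in 50% of mice) calculated by probit method; first day of positive reaction and no-effect dose also taken from raw data.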
Compound,MIC [1],IC50 [2],MIC [3],MIC [4],MIC [5],PTD50 [6],MIC [7],MIC [8],MIC [9],MIC [10],MIC [12],MIC [13],MIC [14],MIC [15],MIC [16],MIC [17],No effect dose [18],MIC [19],MIC [20],MIC [21],other results
C[C@@H]1CN(c2cc3c(cc2F)c(=O)c(C(=O)O)cn3C2CC2)C[C@H](C)N1,0.2 µg/mL,> 500 µg/mL,0.4 µg/mL,1.6 µg/mL,6.3 µg/mL,< 100 mg,0.8 µg/mL,,,,,,,,,,,,,,
NC1CCN(c2c(F)cc3c(=O)c(C(=O)O)cn(C4CC4)c3c2F)C1 (stereo not drawn),0.05 µg/mL,,0.4 µg/mL,0.2 µg/mL,,7.5 mg,0.2 µg/mL,0.013 µg/mL,0.025 µg/mL,0.05 µg/mL,0.025 µg/mL,0.05 µg/mL,0.05 µg/mL,0.05 µg/mL,0.006 µg/mL,0.1 µg/mL,3 mg,0.05 µg/mL,0.025 µg/mL,,MIC [11]: 0.4 µg/mL
NC1CCN(c2nc3c(cc2F)c(=O)c(C(=O)O)cn3C2CC2)C1 (stereo not drawn),0.1 µg/mL,,0.8 µg/mL,1.6 µg/mL,6.3 µg/mL,> 100 mg,0.2 µg/mL,,,,,,,,,,,,,98 µg/mL,Photoxic reaction [22]: 100 mg
COc1c(N2CCCC(CN)C2)c(F)cc2c(=O)c(C(=O)O)cn(C3CC3)c12 (stereo not drawn),,,,,,,,0.2 µg/mL,0.006 µg/mL,0.05 µg/mL,0.2 µg/mL,0.8 µg/mL,0.006 µg/mL,0.006 µg/mL,0.1 µg/mL,3.1 µg/mL,,0.05 µg/mL,0.4 µg/mL,22 µg/mL,
C[C@@H]1CN(c2c(F)c(N)c3c(=O)c(C(=O)O)cn(C4CC4)c3c2F)C[C@H](C)N1 [SPARFLOXACIN],0.2 µg/mL,370 µg/mL,0.4 µg/mL,1.6 µg/mL,6.3 µg/mL,28 mg,0.4 µg/mL,,,,,,,,,,18 mg,,,,
